The record followed here is PubChem BioAssay.

Molecules are shown by their SMILES. Active and inactive are the calls of the source.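 Rule for the calls, unless noted: active = visually confirmed hit in the image check and inhibition above 20%; inconclusive = visually confirmed hit but inhibition not above 20%; inactive = no visual hit in the image check.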

The term inhibition denotes the relative decrease from the control value, in per cent.

Experiment [1] can be described thus: inhibitors of TNFa-induced NFkB p65 translocation, primary screen, imaging, HUVEC, MLSMR starter and 10KST1 sets (AID 438;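 active = inhibition above 20% together with a positive visual image hit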;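 note: compound added about 3h40 before a 20 min TNFalpha stimulation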;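 for inhibition: signal is the nuclear over cytoplasmic p65 intensity ratio per well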). Particulars: HUVEC TNFa-induced p65 nuclear translocation; cell count: measured here: nuclei count (cytotoxicity indicator), at 2.08 µM; inhibition: at 2 µM, stronger effect = higher value, 0% TNFa-plus-vehicle, 100% no-TNFa wells.
Experiment [2] in a line: inhibitors of E-selectin induction by TNFa, primary screen, imaging, HUVEC, immunofluorescence, MLSMR starter and 10KST1 sets (AID 487).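 For inhibition: signal is fraction of cell area covered by stained E-selectin grains.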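 For nuclei count: 100% = median nuclei count of all wells on the same plate.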 The conditions noted are these: HUVEC TNFalpha-induced E-selectin immunofluorescence imaging, at 2 µM; inhibition: stronger effect = higher value; nuclei count: measured here: cell number, toxicity.
Experiment [3] is described as follows: DUSP6 inhibitors restoring Erk phosphorylation by chemical complementation, primary imaging in DUSP6-transfected HeLa (AID 609;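 active = compounds giving at least 50% inhibition in the cell-based MKP-3 phosphatase rescue imaging test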;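 for inhibition: phospho-Erk level distribution per well compared with pooled transfected vehicle control wells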). The conditions noted are these: HeLa MKP-3 transfected, phospho-Erk imaging KS statistic, at 10 µM, cells stimulated with TPA for 15 min.
Experiment [4] has as its target Dual specificity protein phosphatase 6 (Homo sapiens) (UniProt Q16828). The description is as above. Particulars: HeLa MKP-3 transfected, phospho-Erk imaging KS statistic; at 10 µM; stronger effect = higher value; cells stimulated with TPA for 15 min.
Experiment [5] deals with Voltage-gated potassium channel subunit beta-2 (Rattus norvegicus) (UniProt P62483). The experiment can be described thus: KvBeta enzyme negative modulators, primary screen, biochemical, NADPH fluorescence (AID 622;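 active = fluorescence slope higher than the sample average by over 3 SD, cut at about -0.22 in these data, passing the limit was not always enough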;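 note: slope of raw intensity against log time taken from 70 to 1610 s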). The conditions noted are these: recombinant KvBeta, 4-cyanobenzaldehyde reduction, at 10 µM, stronger effect = higher value.
The target is the same in experiment [6]. The experiment in a line: KvBeta positive modulators, primary screen, biochemical, NADPH fluorescence (AID 623;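 active = NADPH fluorescence slope more negative than the mean of all samples by about 3 SD, 99.7% confidence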;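 note: fluorescence intensity change per second fitted from 20 to 320 s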). Particulars: Recombinant KvBeta, NADPH fluorescence decrease slope, 10 min; at 10 µM; stronger effect = lower value.
For experiment [7], the target named is Muscarinic acetylcholine receptor M4 (Homo sapiens) (UniProt P08173). The experiment can be described thus: compounds altering M4/GIRK thallium flux, either direction, primary screen, M4 allosteric agonist project, cell-based, HEK293 M4/GIRK, BTC-AM (AID 625;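 active = fluorescence slope after compound addition differing from the mean of all tested samples at 99.7% confidence, mostly higher but some lower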;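 note: thallium influx through GIRK channels coupled to M4 in HEK293 cells with BTC-AM dye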). The conditions noted are these: at 10 µM, actives lie on both sides. An outline of the steps:
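Material: HEK293 cells with M4 receptor and GIRK channels; Times: cells overnight at 37 °C, BTC-AM loading 1 h, reads 2 min total; Technique: kinetic BTC-AM fluorescence sampled at 1 Hz, 10 s pre-addition baseline; Read-out basis: slope over 15–24 s of trace normalized to starting intensity; Controls: carbachol positive, DMSO negative.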

The nature of experiment [8]: inhibitors of larval lipid processing in zebrafish, primary screen, whole organism, PED6 fluorescence, gall bladder and intestine (AID 686;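 active = a full or partial loss of lipid-probe fluorescence in the fish gall bladder, intestine or both, judged by eye; inactive = no fluorescence loss, or compound toxic to the fish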;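 note: larvae 5 to 7 days old with five fish per well; signal comes from phospholipase A2 cleavage of quenched PED6 carried via bile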). Particulars: Zebrafish larvae PED6 lipid processing, fluorescence scoring; screened at 20 µM (by protocol). An outline of the steps:
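Incubation: overnight exposure of larvae to compound plus PED6 / Test system: live zebrafish larvae aged 5-7 days, whole organism / Amount: 5 larvae per well / Read-out basis: visual per-well fluorescence inhibition score / Signal: visual fluorescence microscopy scoring of gall bladder, gut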

Experiment [9] is described as follows: inhibitors of Chlamydomonas gravitaxis, primary screen, whole organism, Chlamydomonas reinhardtii, WT vs cilia-less mutant, absorbance, 96-well (AID 463189;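 active = inhibition at or above 50% relative to wild type and mutant plate controls; inactive = inhibition below 50%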;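 note: 0% = wild type cc124 cells in DMSO and 100% = ciliumless bld1 mutant cells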). Particulars: OD600 absorbance, 2 days, at 10 µM, stronger effect = higher value.
Where [10] appears, read: measured here: cell density z-score.
Setting [11] is: measured here: nuclear c-Myc green intensity z-score.
Setting [12] is: measured here: nuclear pErk red intensity z-score, stronger effect = higher value.

Muscarinic acetylcholine receptor M4 (Homo sapiens), sequence (P08173 whole entry, looked up): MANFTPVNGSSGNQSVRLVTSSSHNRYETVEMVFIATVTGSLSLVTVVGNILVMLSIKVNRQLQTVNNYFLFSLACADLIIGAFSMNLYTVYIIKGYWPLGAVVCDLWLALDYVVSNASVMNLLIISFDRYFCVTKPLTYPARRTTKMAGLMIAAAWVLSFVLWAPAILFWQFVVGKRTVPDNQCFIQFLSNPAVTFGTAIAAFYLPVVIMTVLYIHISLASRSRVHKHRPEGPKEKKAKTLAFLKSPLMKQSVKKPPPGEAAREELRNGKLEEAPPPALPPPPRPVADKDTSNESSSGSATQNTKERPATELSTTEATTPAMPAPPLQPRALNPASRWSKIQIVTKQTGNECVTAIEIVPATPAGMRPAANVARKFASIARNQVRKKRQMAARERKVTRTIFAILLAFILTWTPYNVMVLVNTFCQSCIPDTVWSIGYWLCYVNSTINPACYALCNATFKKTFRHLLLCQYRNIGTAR
Voltage-gated potassium channel subunit beta-2 (Rattus norvegicus), sequence (P62483 whole entry, looked up): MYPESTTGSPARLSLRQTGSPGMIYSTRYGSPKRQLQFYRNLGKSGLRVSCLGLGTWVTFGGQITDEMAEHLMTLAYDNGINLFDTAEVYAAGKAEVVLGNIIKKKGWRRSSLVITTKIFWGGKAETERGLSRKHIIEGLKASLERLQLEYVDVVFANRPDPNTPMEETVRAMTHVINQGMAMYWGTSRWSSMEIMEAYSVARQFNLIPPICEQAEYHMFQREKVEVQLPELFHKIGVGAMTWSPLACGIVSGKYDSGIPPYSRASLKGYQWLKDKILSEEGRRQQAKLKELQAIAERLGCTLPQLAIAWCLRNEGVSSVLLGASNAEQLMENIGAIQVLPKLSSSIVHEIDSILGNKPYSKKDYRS
Dual specificity protein phosphatase 6 (Homo sapiens), sequence (Q16828 whole entry, looked up): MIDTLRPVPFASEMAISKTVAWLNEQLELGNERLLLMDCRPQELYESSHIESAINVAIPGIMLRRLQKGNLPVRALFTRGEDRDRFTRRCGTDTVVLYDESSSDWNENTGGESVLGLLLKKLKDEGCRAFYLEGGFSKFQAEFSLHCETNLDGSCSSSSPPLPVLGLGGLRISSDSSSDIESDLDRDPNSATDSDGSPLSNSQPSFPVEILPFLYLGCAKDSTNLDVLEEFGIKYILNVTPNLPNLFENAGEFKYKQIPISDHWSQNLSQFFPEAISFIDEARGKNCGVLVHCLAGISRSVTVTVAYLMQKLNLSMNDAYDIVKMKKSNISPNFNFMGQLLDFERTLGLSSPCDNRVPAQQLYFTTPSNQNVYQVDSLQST

For the compound `CC1(C)Cc2c(C#N)c(OCC(=O)c3ccccc3)nc(-c3ccoc3)c2CO1`, the cell count in [1] came out at 547. Besides, the inhibition was -9.6% (inactive) in experiment [1], 14.2% (inactive) in experiment [2], -0.233% (inactive) in experiment [4] and 56.8% (active) in experiment [9]. The compound further returned a nuclei count in [2] of 98.1%. For the same compound, the z-score in experiment [3] (setting [10]) is 0.66; in [3] (setting [11]), -1.5; in [3] (setting [12]), -0.876. Further, the figures for the fluorescence slope in experiment [5] and in experiment [7] were -0.465 (inactive) and 0.00542 (inactive), respectively. The NADPH fluorescence slope in experiment [6] was 2.6e-05 (inactive). In addition, in experiment [8], the compound was classed as inactive.
On to `CCOC(=O)C1=C(C)N=C2SC(C)C(=O)N2C1c1ccc(C(=O)OC)cc1` (stereo unspecified), for which the cell count in experiment [1] worked out at 701. Moreover, the inhibition in experiment [1] is 2.4% (inactive); in experiment [2] it was -69.3% (inactive); in [4] it was 15% (inactive); in experiment [9], -2.25% (inactive). In [2], the nuclei count came out at 146%. The z-score in experiment [3] (setting [10]) was -0.735; in experiment [3] (setting [11]), 0.0686; in [3] (setting [12]), 1.13. In addition, the fluorescence slope in experiment [5] is -0.428 (inactive); in experiment [7], 0.00536 (inactive). The NADPH fluorescence slope in [6] was -2.7e-05 (inactive). Also, the result in experiment [8] was inactive.
Turning to `CCCCn1c(=O)n(C)c(=O)c2c3c(sc21)COC(C)(C)C3`, in [1], the cell count is 589. For the same compound, the inhibition in experiment [1] is -5.2% (inactive); in [2], -64.5% (inactive); in experiment [4], 1.63% (inactive); in experiment [9], 43.8% (inactive). In [2], this compound came in with a nuclei count of 144%. The z-score in experiment [3] (setting [10]) is -0.346; in experiment [3] (setting [11]) it was -0.449; in experiment [3] (setting [12]) it was -0.806. For the same compound, the results for the fluorescence slope in [5] and in experiment [7] were -0.447 (inactive) and 0.00382 (inactive), respectively. Further, the NADPH fluorescence slope in experiment [6] is -1.3e-06 (inactive). Besides, in [8], the compound was called inactive.
Take `N#Cc1nc(COc2ccc(Br)cc2)oc1N1CCN(Cc2ccccc2)CC1`: the cell count in experiment [1] is 444. Moreover, the inhibition is 2% (inactive) in [1], -74.5% (inactive) in experiment [2], 12.7% (inactive) in experiment [4] and 12.9% (inactive) in experiment [9]. The compound also gave a nuclei count in experiment [2] of 138%. The z-score is 0.98 in experiment [3] (setting [10]), 0.14 in [3] (setting [11]) and -0.518 in experiment [3] (setting [12]). In addition, the fluorescence slope is -0.444 (inactive) in experiment [5] and 0.00951 (inactive) in [7]. Also, the NADPH fluorescence slope in experiment [6] is -2.9e-05 (inactive). The result in [8] was inactive.
`COc1ccc(C2C(C(C)=O)=C(O)C(=O)N2c2nccs2)cc1OC` (stereo unspecified): in [1], the cell count stood at 651. For the same compound, the inhibition is -8.9% (inactive) in experiment [1], -2.2% (inactive) in experiment [2], -7.67% (inactive) in experiment [4] and -3.88% (inactive) in experiment [9]. For the same compound, in experiment [2], the nuclei count was found to be 87.4%. The z-score in experiment [3] (setting [10]) is -0.646; in [3] (setting [11]), -0.662; in experiment [3] (setting [12]) it was -0.478. In addition, the results for the fluorescence slope in [5] and in experiment [7] were -0.5 (inactive) and 0.00821 (inactive), respectively. Moreover, the NADPH fluorescence slope in experiment [6] was -0.000231 (inactive). In addition, in experiment [8], the compound was classed as inactive.
With `N#CCSc1nc2c(c(=O)n1Cc1ccco1)C1(CCCC1)Cc1ccccc1-2`, the cell count in [1] came out at 500. Further, the inhibition was -2.6% (inactive) in experiment [1], -97.3% (inactive) in experiment [2], 13.9% (inactive) in experiment [4] and -7.4% (inactive) in experiment [9]. Besides, the nuclei count in experiment [2] is 150%. Besides, the results for the z-score in experiment [3] (setting [10]), in experiment [3] (setting [11]) and in experiment [3] (setting [12]) were 0.3, 0.666 and -0.907, respectively. Moreover, the fluorescence slope was -0.397 (inactive) in experiment [5] and 0.00897 (inactive) in experiment [7]. For the same compound, the NADPH fluorescence slope in [6] is -2.2e-05 (inactive). Moreover, the outcome in experiment [8] is “active; weak signal in gallbladder and intestine”.
As for `CCC(NC(=O)Nc1nccs1)(C(F)(F)F)C(F)(F)F`, the cell count in [1] is 600. Also, the inhibition in [1] was -9% (inactive); in experiment [2], 21.5% (inactive); in experiment [4], -11.4% (inactive); in experiment [9] it was -12.6% (inactive). For the same compound, the nuclei count in [2] turned out to be 89%. The z-score is 0.356 in [3] (setting [10]), 1.04 in experiment [3] (setting [11]) and -0.804 in experiment [3] (setting [12]). In addition, the fluorescence slope in experiment [5] is -0.475 (inactive); in [7], 0.0066 (inactive). In [6], the NADPH fluorescence slope is -3.1e-05 (inactive). Further, the call in [8] was inactive.
